This note sets out measurements from paper PMC5982514 (Biochemistry, 2018).

What all share (type): biochemical
One assay concerns the target BTK (GST fusion) (Homo sapiens, UniProt Q06187). Put plainly: Michaelis-Menten kinetic analysis, BTK. In a few lines: (§1)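 GST-fused kinases were expressed in HEK293T and purified on glutathione Sepharose, then used at 0.3 ng/μL. Peptides (Lys-substituted C-termini) were titrated from 1 to 150 μM with 50 μM [γ-33P]ATP (0.025 μCi/μL) in HEPES pH 7.5/NaCl/MgCl2/DTT/Tween 20 buffer at 30 °C. Aliquots at 10–30 min went onto P81 paper for phosphorimaging. kcat/Km came from a Michaelis–Menten fit or the linear slope (≤75 μM). Three experiments.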

The next assay deals with Abl (Homo sapiens, UniProt P00519). Put plainly: Michaelis-Menten kinetic analysis, Abl. Conditions: for catalytic parameters compared with consensus peptides: consensus peptides of ref [15].
Abl, sequence (P00519 whole entry): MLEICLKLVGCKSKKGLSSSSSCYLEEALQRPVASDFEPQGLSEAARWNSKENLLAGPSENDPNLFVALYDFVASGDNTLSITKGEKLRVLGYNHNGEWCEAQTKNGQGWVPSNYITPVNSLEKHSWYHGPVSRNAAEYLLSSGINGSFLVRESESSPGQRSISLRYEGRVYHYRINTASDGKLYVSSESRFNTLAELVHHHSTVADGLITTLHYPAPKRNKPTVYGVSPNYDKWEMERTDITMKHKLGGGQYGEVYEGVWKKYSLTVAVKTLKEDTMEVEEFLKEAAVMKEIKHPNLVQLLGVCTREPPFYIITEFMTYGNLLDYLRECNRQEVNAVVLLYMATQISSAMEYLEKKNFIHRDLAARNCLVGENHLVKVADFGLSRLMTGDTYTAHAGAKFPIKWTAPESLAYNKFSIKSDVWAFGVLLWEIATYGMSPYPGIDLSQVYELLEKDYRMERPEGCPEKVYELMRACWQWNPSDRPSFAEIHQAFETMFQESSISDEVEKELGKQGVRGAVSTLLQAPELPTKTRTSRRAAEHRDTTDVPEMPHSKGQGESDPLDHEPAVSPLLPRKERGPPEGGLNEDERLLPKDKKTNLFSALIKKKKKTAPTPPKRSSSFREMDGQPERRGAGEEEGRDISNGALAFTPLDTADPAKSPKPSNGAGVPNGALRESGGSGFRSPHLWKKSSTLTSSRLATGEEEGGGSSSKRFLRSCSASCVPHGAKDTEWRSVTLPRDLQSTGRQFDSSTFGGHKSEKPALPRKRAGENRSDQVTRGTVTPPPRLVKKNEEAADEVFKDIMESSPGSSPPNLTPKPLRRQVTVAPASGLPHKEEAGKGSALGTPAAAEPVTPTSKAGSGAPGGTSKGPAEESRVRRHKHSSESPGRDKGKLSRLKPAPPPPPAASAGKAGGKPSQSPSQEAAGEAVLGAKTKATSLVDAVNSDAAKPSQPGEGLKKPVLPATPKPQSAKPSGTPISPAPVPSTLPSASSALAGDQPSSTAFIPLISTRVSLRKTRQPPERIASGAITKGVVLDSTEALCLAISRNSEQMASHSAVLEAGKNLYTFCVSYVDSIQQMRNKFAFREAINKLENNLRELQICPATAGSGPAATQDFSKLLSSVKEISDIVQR
Assay [1] deals with BTK, SYK, ABL, SRC, ALK, EGFR and FLT3. The experiment in a line: Kinetic analysis across seven PTKs. Conditions: for substrate activity for all kinases tested: panel screen and seven PTKs. In a few lines: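 Kinetics on seven kinases. Final enzyme: 0.3 ng/μL ABL/BTK/SRC/SYK, 1.5 ng/μL FLT3, 2.7 ng/μL ALK/EGFR. Lys-modified peptides at 1–150 μM with 50 μM [γ-33P]ATP, 30 °C; spotted on P81 at 10/20/30 min. Michaelis–Menten fit, or kcat/Km from linear slope (≤75 μM); three runs (FLT3 two).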

The target of a further assay is Src (GST fusion) (Homo sapiens, UniProt P12931). The experiment in a line: Michaelis-Menten kinetic analysis, Src. Conditions: consensus peptides of ref [15]. In a few lines: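 GST-SRC from HEK293T, glutathione-Sepharose purified, 0.3 ng/μL final. Peptides with C-terminal Gly→Lys at 1–150 μM, in HEPES pH 7.5/NaCl/MgCl2/DTT/Tween 20 with 50 μM [γ-33P]ATP at 30 °C. Aliquots at 10, 20 and 30 min spotted on P81, H3PO4-washed, phosphorimaged. Initial rates fit to Michaelis–Menten, or kcat/Km from linear slope (≤75 μM); mean ± SEM of three experiments.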

In another assay the target is Syk (GST fusion) (Homo sapiens, UniProt P43405). The experiment in a line: Michaelis-Menten kinetic analysis, Syk. Particulars: kcat/Km of peptide 2 over peptide 5, mean±sem, three experiments. In a few lines: as §1
The target in a further assay is EGFR (His6-EGFR^672–998) (Homo sapiens, UniProt P00533). The experiment in a line: Michaelis-Menten kinetic analysis, EGFR. In a few lines: (§2)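 His6-tagged intracellular kinase domains were expressed and purified from Sf9 cells and used at 2.7 ng/μL final. Peptides were varied over 1–150 μM with 50 μM [γ-33P]ATP (0.025 μCi/μL) in pH 7.5 HEPES buffer containing 10 mM MgCl2 at 30 °C. Aliquots taken at 10, 20 and 30 min were captured on P81 paper, washed in 75 mM H3PO4 and phosphorimaged. Rates were fitted to Michaelis–Menten, or kcat/Km was taken from the linear slope (≤75 μM). Three experiments.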

Another assay has as its target ALK (His6-ALK^1090–1416) (Homo sapiens, UniProt Q9UM73). The experiment in a line: Michaelis-Menten kinetic analysis, ALK. Particulars: kcat/Km of peptide 2 over peptide 5, mean±sem, three experiments. In a few lines:
as §2

Another assay deals with T1, FLT3 (GST-FLT3^564–993) (Homo sapiens, UniProt P36888).
T1 sequence (P36888 564-993): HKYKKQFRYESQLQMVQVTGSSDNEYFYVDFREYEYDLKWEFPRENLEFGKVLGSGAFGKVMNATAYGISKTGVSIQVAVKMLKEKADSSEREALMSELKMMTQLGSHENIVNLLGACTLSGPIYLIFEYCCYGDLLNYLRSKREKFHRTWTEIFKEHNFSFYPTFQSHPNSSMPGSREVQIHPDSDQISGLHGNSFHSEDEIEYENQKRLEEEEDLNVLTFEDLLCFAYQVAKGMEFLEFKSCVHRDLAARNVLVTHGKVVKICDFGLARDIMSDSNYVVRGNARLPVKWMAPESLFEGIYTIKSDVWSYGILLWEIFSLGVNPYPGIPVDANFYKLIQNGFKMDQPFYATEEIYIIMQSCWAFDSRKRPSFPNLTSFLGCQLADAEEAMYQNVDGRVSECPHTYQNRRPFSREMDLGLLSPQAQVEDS
The experiment in a line: Michaelis-Menten kinetic analysis, FLT3. Particulars: kcat/Km of peptide 2 over peptide 5, mean±sem, two experiments. In a few lines:
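GST-FLT3 (residues 564–993) was expressed in HEK293T, glutathione-purified and used at 1.5 ng/μL. Peptides at 1–150 μM were reacted with 50 μM [γ-33P]ATP (0.025 μCi/μL) in 50 mM HEPES pH 7.5, 10 mM MgCl2, 1 mM DTT at 30 °C. Timepoints at 10, 20 and 30 min were spotted on P81 paper and phosphorimaged. Initial rates were fitted to Michaelis–Menten, or kcat/Km was derived from the slope up to 75 μM. Two experiments.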

The mark [2] stands for this setting: kcat/Km of peptide 2 over peptide 5, mean±sem, three experiments.

BTK (GST fusion), sequence (Q06187 whole entry, the tested form may be a part): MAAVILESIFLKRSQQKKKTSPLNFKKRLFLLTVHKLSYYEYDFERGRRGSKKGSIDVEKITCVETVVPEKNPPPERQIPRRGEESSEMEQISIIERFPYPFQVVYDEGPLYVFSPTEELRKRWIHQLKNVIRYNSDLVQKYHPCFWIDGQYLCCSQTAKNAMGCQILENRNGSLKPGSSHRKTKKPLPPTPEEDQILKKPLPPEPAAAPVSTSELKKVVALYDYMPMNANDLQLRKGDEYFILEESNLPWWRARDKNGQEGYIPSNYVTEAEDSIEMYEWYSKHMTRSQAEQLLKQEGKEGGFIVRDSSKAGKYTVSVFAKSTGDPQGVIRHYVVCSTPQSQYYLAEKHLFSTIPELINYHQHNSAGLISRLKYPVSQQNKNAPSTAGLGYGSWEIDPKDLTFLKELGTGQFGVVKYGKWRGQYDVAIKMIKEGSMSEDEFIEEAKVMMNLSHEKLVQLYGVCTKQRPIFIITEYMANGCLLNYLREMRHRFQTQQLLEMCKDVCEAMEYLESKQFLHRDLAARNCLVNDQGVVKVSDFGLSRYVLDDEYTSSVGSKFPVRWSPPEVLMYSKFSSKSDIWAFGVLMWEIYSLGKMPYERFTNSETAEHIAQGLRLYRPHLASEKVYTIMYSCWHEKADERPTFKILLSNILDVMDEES
ALK (His6-ALK^1090–1416), sequence (Q9UM73 1090-1416): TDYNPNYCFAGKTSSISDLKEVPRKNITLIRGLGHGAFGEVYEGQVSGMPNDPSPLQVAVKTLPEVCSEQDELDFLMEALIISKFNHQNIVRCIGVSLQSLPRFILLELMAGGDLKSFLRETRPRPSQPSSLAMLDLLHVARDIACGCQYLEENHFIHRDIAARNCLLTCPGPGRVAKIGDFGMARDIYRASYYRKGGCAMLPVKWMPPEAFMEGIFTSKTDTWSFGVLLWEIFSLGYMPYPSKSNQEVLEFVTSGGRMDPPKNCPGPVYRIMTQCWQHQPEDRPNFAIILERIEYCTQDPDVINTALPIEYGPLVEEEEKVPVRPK

On to DEAIYATVA [Peptide 5], for which the “kinase preference between peptides 2 and 5” value at BTK (GST fusion) (specificity constant) and on Abl (specificity constant) was “more substantial preference” throughout. The “catalytic parameters compared with consensus peptides” value on Abl and at Src (GST fusion) was “rivaled those determined with consensus peptides” throughout. Moreover, in assay [1] (NRTKs among the kinases examined, peptide 5 vs peptide 2), the “preference of NRTKs” value is “the reverse preference was seen for NRTKs”. The “substrate activity for all kinases tested” value in assay [1] was “successful substrates for all kinases tested”.

As for EDPIYVTLE [Peptide 2], the “2/5 kcat/Km ratio” value on Syk (GST fusion) is recorded as 1.8 ± 0.2; on BTK (GST fusion) (setting [2]), 0.31 ± 0.01; on Abl (setting [2]), 0.13 ± 0.01; on EGFR (His6-EGFR^672–998) (setting [2]) it was 5.8 ± 0.2; on ALK (His6-ALK^1090–1416), 1.23 ± 0.02; on FLT3 (GST-FLT3^564–993), 1.43 ± 0.07. For the same sequence, the “catalytic parameters compared with consensus peptides” value on Abl and on Src (GST fusion) was “rivaled those determined with consensus peptides” throughout. The “kinase preference between peptides 2 and 5” value at EGFR (His6-EGFR^672–998) (specificity constant) was “more substantial preference”. The “preference of RTKs” value in assay [1] (RTKs among the kinases examined, generally, peptide 2 vs peptide 5) was “generally preferred over peptide 5 for RTKs”. Further, the “substrate activity for all kinases tested” value in assay [1] was “successful substrates for all kinases tested”.
